ChEMBL document CHEMBL4422637, “Identification of dual role of piperazine-linked phenyl cyclopropyl methanone as positive allosteric modulator of 5-HT2C and negative allosteric modulator of 5-HT2B receptors” (Eur J Med Chem, 2019)
Calls of active or inactive are those of the source. The rule behind the calls is not given here.

Assays:
[1] = biological target: T1, 5-hydroxytryptamine receptor 2C (Homo sapiens) (UniProt P28335); experiment: Agonist activity at 5HT2C receptor (unknown origin) expressed in HEK293 cells co-expressing NFAT-RE at 10 uM after 6 to 12 hrs by Bright-Glo luciferase reporter gene assay; format: cell-based
T1 sequence (whole entry): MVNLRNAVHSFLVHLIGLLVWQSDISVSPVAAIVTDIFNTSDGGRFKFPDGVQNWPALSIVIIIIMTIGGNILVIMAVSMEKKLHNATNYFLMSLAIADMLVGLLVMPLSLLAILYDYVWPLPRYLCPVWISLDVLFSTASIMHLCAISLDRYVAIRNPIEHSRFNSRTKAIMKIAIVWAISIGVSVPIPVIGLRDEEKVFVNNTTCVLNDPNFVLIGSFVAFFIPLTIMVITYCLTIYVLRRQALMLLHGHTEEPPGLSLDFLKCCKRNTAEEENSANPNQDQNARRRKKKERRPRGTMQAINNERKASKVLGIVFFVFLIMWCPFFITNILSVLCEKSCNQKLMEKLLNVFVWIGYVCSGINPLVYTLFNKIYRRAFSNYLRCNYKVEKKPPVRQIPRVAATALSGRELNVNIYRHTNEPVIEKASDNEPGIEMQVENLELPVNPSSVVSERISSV
How it was run: (§1)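 Primary screen at 5-HT2C in transiently co-transfected HEK293T (receptor plus NFAT-RE luciferase plasmids, 50,000 cells/well). Compounds tested in triplicate at a final 10 µM in HEPES-buffered HBSS pH 7.4 and incubated 6-12 h. Luminescence read within 5 min of Bright-Glo (1 mg/ml final). Signal normalized to the 5-HT maximal response.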

[2] = biological target: T1, 5-hydroxytryptamine receptor 2C (Homo sapiens); experiment: Positive allosteric modulation of 5HT2C receptor (unknown origin) expressed in HEK293 cells co-expressing NFAT-RE assessed as increase in serotonin-induced reponse at 10 uM after 6 to 12 hrs by Bright-Glo luciferase reporter gene assay relative to serotonin; format: cell-based
How it was run: (§2)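 Transiently co-transfected HEK293T cells expressing 5-HT2A, 5-HT2B or 5-HT2C with NFAT-RE luciferase, 50,000 cells/well. Test compound added first at 10 µM, 1 µM or 100 nM, in triplicate. A 5-HT concentration-response (10 µM to 0.01 nM) followed, then 6-12 h incubation. Bright-Glo luminescence was fitted by non-linear regression, with Emax normalized to 5-HT alone (100%). n=3-4.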

[3] = biological target: T1, 5-hydroxytryptamine receptor 2C (Homo sapiens); experiment: Positive allosteric modulation of 5HT2C receptor (unknown origin) expressed in HEK293 cells co-expressing NFAT-RE assessed as increase in serotonin-induced reponse at 1 uM after 6 to 12 hrs by Bright-Glo luciferase reporter gene assay relative to serotonin; format: cell-based; how it was run: as §2
[4] = biological target: T1, 5-hydroxytryptamine receptor 2C (Homo sapiens); experiment: Positive allosteric modulation of 5HT2C receptor (unknown origin) expressed in HEK293 cells co-expressing NFAT-RE assessed as increase in serotonin-induced reponse at 100 nM after 6 to 12 hrs by Bright-Glo luciferase reporter gene assay relative to serotonin; format: cell-based; how it was run: as §2
[5] = biological target: T1, 5-hydroxytryptamine receptor 2C (Homo sapiens); experiment: Positive allosteric modulation of 5HT2C receptor (unknown origin) expressed in HEK293 cells co-expressing NFAT-RE assessed as increase in serotonin-induced intracellular calcium flux at 1 uM preincubated for 15 mins followed by serotonin stimulation and measured for 120 secs by Fluo-4NW dye based fluorescence assay relative to serotonin; format: functional, cell-based
How it was run: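 5-HT2C-transfected HEK293T cells, 50,000 cells/well, loaded with Fluo-4NW calcium dye. Compound (1 µM) preincubated 15 min. 5-HT then added at 35 µl/min and fluorescence (ex 494/em 516 nm) recorded for 120 s. Fold change was calculated against baseline from the first 5 s before ligand addition. Emax normalized to 5-HT alone.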

[6] = biological target: T1, 5-hydroxytryptamine receptor 2C (Homo sapiens); experiment: Agonist activity at 5HT2C receptor (unknown origin) expressed in HEK293 cells co-expressing NFAT-RE at 10 uM after 6 to 12 hrs by Bright-Glo luciferase reporter gene assay relative to control; format: cell-based; how it was run: as §1
[7] = biological target: T2, 5-hydroxytryptamine receptor 2B (Homo sapiens, UniProt P41595); experiment: Negative allosteric modulation of 5HT2B receptor (unknown origin) expressed in HEK293 cells co-expressing NFAT-RE assessed as reduction in serotonin-induced reponse after 6 to 12 hrs by Bright-Glo luciferase reporter gene assay; format: cell-based; how it was run: as §2
T2 sequence (P41595 whole entry): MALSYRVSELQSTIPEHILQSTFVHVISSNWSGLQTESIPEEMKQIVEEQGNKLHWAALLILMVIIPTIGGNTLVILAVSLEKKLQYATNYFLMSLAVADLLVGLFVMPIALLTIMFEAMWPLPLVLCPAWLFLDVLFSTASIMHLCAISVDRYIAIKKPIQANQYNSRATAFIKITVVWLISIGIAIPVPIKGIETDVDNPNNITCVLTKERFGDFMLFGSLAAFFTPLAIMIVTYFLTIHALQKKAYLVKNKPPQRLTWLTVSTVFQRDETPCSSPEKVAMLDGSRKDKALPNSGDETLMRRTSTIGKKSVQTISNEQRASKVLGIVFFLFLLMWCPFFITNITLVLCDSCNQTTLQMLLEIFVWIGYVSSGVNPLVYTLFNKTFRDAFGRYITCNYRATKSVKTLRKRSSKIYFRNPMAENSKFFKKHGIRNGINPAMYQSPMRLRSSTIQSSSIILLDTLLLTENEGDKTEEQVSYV

5HT2A receptor = 5HT2A receptor (Homo sapiens, UniProt P28223); experiment: Positive allosteric modulation of 5HT2A receptor (unknown origin) expressed in HEK293 cells co-expressing NFAT-RE assessed as increase in serotonin-induced reponse at 1 uM after 6 to 12 hrs by Bright-Glo luciferase reporter gene assay relative to serotonin; format: cell-based; settings: HEK293 cells expressing 5HT2A receptor and NFAT-RE reporter; how it was run: as §2
5HT2A receptor, sequence (P28223 whole entry): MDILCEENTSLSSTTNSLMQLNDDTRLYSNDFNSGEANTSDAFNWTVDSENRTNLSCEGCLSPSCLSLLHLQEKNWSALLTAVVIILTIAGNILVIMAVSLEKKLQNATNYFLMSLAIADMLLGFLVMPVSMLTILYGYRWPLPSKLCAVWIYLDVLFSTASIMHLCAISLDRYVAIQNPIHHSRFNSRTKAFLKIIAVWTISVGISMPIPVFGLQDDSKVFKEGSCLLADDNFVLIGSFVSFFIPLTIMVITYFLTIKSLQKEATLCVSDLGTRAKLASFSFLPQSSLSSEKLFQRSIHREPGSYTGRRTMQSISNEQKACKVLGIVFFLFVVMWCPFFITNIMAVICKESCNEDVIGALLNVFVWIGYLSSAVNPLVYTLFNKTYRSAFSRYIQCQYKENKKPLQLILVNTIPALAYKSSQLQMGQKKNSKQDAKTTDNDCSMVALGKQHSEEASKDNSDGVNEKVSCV

5HT2B receptor = 5HT2B receptor (Homo sapiens, UniProt P41595); experiment: Positive allosteric modulation of 5HT2B receptor (unknown origin) expressed in HEK293 cells co-expressing NFAT-RE assessed as increase in serotonin-induced reponse at 1 uM after 6 to 12 hrs by Bright-Glo luciferase reporter gene assay relative to serotonin; format: cell-based; settings: HEK293 cells expressing 5HT2B receptor and NFAT-RE reporter; how it was run: as §2
5HT2B receptor, sequence (P41595 whole entry): as the sequence (P41595 whole entry) above

[8] = biological target: T3, 5-hydroxytryptamine receptor 2A (Homo sapiens, UniProt P28223); experiment: Agonist activity at 5HT2A receptor (unknown origin) expressed in HEK293 cells co-expressing NFAT-RE after 6 to 12 hrs by Bright-Glo luciferase reporter gene assay; format: cell-based
T3 sequence (P28223 whole entry): as the sequence (P28223 whole entry) above
How it was run: (§3)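 HEK293T cells transiently co-transfected (PEI) with 0.1 µg/well receptor plasmid (5-HT2A, 5-HT2B or 5-HT2C) plus 0.1 µg/well NFAT-RE luciferase reporter, plated 50,000 cells/well 24 h before treatment. Compounds tested in triplicate from 10 µM down to 0.01 nM in HBSS/20 mM HEPES pH 7.4, incubated 6-12 h. Luminescence read within 5 min of Bright-Glo (1 mg/ml final). RLU fitted by non-linear regression; 5-HT Emax set to 100%.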

Rattus norvegicus [9] = experiment: Induction of anorexia in Sprague-Dawley rat assessed as suppression of food intake at 2 pmol, icv measured after 3 to 6 hrs; format: functional, organism-based
How it was run: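 Adult SD rats (150-200 g) on a 12 h light/dark cycle at 22 °C, cannulated in the right ventricle. Rats were fasted 4 h with free access to water, then dosed i.c.v. with 2 pmol/rat (2 µL) in aCSF vehicle; lorcaserin 2 pmol/rat served as positive control. Weighed pellets were given 10 min later, and remaining food plus spillage was weighed at 3, 6 and 24 h; n=4.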

Rattus norvegicus [10] = experiment: Induction of anorexia in Sprague-Dawley rat assessed as suppression of food intake at 2 pmol, icv measured after 24 hrs; format: functional, organism-based
How it was run: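 Adult SD rats (150-200 g) on a 12 h light/dark cycle at 22 °C, with a cannula in the right ventricle (AP -0.9, ML -1.5, DV -3.5). Rats were food-deprived for 4 h with water available. Compound given i.c.v. at 2 pmol/rat in 2 µL, vehicle aCSF; lorcaserin 2 pmol as positive control. Weighed pellets were supplied 10 min later. Remaining food including spillage was weighed at 3, 6 and 24 h; n=4.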

[11] = biological target: T2, 5-hydroxytryptamine receptor 2B; experiment: Agonist activity at 5HT2B receptor (unknown origin) expressed in HEK293 cells co-expressing NFAT-RE after 6 to 12 hrs by Bright-Glo luciferase reporter gene assay; format: cell-based; how it was run: as §3
[12] = biological target: T1, 5-hydroxytryptamine receptor 2C (Homo sapiens); experiment: Agonist activity at 5HT2C receptor (unknown origin) expressed in HEK293 cells co-expressing NFAT-RE after 6 to 12 hrs by Bright-Glo luciferase reporter gene assay; format: cell-based; how it was run: as §3
[13] = biological target: T4, 5-hydroxytryptamine receptor 2C (Homo sapiens, UniProt P28335); experiment: Positive allosteric modulation of 5HT2C receptor (unknown origin) expressed in HEK293 cells co-expressing NFAT-RE assessed as increase in serotonin-induced reponse after 6 to 12 hrs by Bright-Glo luciferase reporter gene assay; format: cell-based; how it was run: as §2
T4 sequence (P28335 whole entry): T1 sequence (whole entry)

[14] = biological target: T3, 5-hydroxytryptamine receptor 2A; experiment: Positive allosteric modulation of 5HT2A receptor (unknown origin) expressed in HEK293 cells co-expressing NFAT-RE assessed as increase in serotonin-induced reponse after 6 to 12 hrs by Bright-Glo luciferase reporter gene assay; format: cell-based; how it was run: as §2
[15] = biological target: T2, 5-hydroxytryptamine receptor 2B; experiment: Positive allosteric modulation of 5HT2B receptor (unknown origin) expressed in HEK293 cells co-expressing NFAT-RE assessed as increase in serotonin-induced reponse after 6 to 12 hrs by Bright-Glo luciferase reporter gene assay; format: cell-based; how it was run: as §2

Activity [1]: inactive
Emax [2]: 149%
Emax [3]: 139 to 146%
Activity [4]: Active
Emax [5]: 124%
fold change (FC) [6]: 2
Activity [7]: Dose-dependent effect
Emax at 1 µM (5HT2A receptor): 99%
Emax at 1 µM (5HT2B receptor): 118%
Activity [8]: Not Active
Activity [11]: Not Active
Activity [12]: inactive
EC50 [13]: 5.01 nM
EC50 [14]: 38 nM
EC50 [15]: 11.7 nM
Compound: O=C(c1ccc(N2CCN(Cc3ccccc3)CC2)cc1)C1CC1
Activity (Rattus norvegicus [9]): Active
Activity (Rattus norvegicus [10]): inactive
